Experimental data: ChEMBL document CHEMBL1909634, “Vitamin B6s inhibit oxidative stress caused by Alzheimer's disease-related Cu(II)-β-amyloid complexes-cooperative action of phospho-moiety” (Bioorg Med Chem Lett, 2011)
Structures can show the parent of a compound that is named as a salt. Blank lines part the entries; values can stand above or below the compound they belong to.

Tests used:
Format in all cases: functional
[1] = Competitive inhibition of Cu2-amyloid beta (1 to 20) complex-induced DTBC oxidation by spectrophotometry
Summary of the method: (§1)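 Cu(II)–Aβ complex formed just before assay by mixing stoichiometric Cu(II) and peptide at μM level in the reaction solution. Several concentrations of DTBC or THB substrate are incubated with a constant Cu(II)–Aβ concentration in 0.1 M HEPES, pH 7.4, 25 °C. Ki is obtained from Lineweaver–Burk analysis assuming competitive inhibition.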

[2] = Competitive inhibition of Cu2-amyloid beta (1 to 16) complex-induced DTBC oxidation by spectrophotometry; summary of the method: as §1
[3] = Inhibition of Cu2-amyloid beta (1 to 16) complex-induced dopamine oxidation by spectrophotometry
Summary of the method: (§2)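 Cu(II)–Aβ prepared fresh from stoichiometric Cu(II) and peptide at μM level. Dopamine oxidation (1.0 mM for inhibition plots; varied for Lineweaver–Burk) is catalysed by 2.0 μM Cu–Aβ1-40, 3.0 μM Cu–Aβ1-16, or 3.0 or 17.0 μM Cu–Aβ1-20, in 0.1 M HEPES pH 7.4, 25 °C. Inhibitor is titrated to give IC50. Ki comes from a 1/v vs 1/[dopamine] plot, competitive model.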

[4] = Inhibition of Cu2-amyloid beta (1 to 40) complex-induced dopamine oxidation by spectrophotometry; summary of the method: as §2
[5] = Competitive inhibition of full-length Cu2-amyloid beta (1 to 40) complex-induced dopamine oxidation by Lineweaver-Burk plot analysis; summary of the method: as §2
[6] = Inhibition of Cu2-amyloid beta (1 to 20) complex-induced dopamine oxidation by spectrophotometry; summary of the method: as §2
[7] = Inhibition of Cu2-amyloid beta (1 to 16) complex-induced THB oxidation by spectrophotometry; summary of the method: as §1
[8] = Inhibition of Cu2-amyloid beta (1 to 16) complex-induced DTBC oxidation by spectrophotometry; summary of the method: as §1
[9] = Competitive inhibition of Cu2-amyloid beta (1 to 20) complex-induced THB oxidation by spectrophotometry; summary of the method: as §1

Ki [1]: 0.2 mM
Ki [2]: 0.13 mM
SMILES: Cc1ncc(COP(=O)(O)O)c(C=O)c1O [PYRIDOXAL PHOSPHATE ANHYDROUS]

IC50 [3]: 7 mM
IC50 [4]: 7 mM
Ki [5]: 1.42 mM
IC50 [6]: 7 mM
Ki [6]: 1.4 mM
SMILES: Cc1ncc(CO)c(CN)c1O [PYRIDOXAMINE]

Ki [3]: 5.56 mM
Ki [7]: 8.67 mM
Ki [6]: 8.29 mM
Ki [8]: 5.05 mM
SMILES: Cc1ncc(CO)c(CO)c1O [PYRIDOXINE HYDROCHLORIDE]

Ki [1]: 1.12 mM
Ki [9]: 2.8 mM
Ki [2]: 0.67 mM
SMILES: Cc1ncc(CO)c(C=O)c1O [PYRIDOXAL]
